Measured values published in ChEMBL document CHEMBL1138564, “Microwave-induced synthesis and anti-microbial activities of 7,10,11,12-tetrahydrobenzo[c]acridin-8(9H)-one derivatives” (2009).
In brackets after ≈: the same amount, converted by molar mass. Activity calls are given as the source filed them. The rule behind the calls is not given here.

Columns and labels:
Bacillus subtilis = test: Antimicrobial activity against Bacillus subtilis NCIM 2063 at 1000 ug/disk after 24 hrs by disk diffusion method; assay type: functional; details: NCIM 2063, 24 h, read-out: DIZ
Summary of the method: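 Disc diffusion on Mueller–Hinton agar. 100 µl of bacterial suspension at 10⁸ CFU/ml is spread on the plate. Discs carry test compounds at two loadings, dissolved in DMSO; DMSO alone serves as negative control. Ofloxacin disc is the positive reference. Plates are incubated at 37 °C for 24 h, and the inhibition zone diameter is measured.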

Aspergillus fumigatus [1] = test: Antimicrobial activity against Aspergillus fumigatus NCIM 902 at 500 ug/disk after 72 hrs by disk diffusion method; assay type: functional; details: for zone of inhibition at 500 µg/disc: NCIM 902, 72 h, read-out: DIZ
Summary of the method: (§1)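 Disc diffusion on Sabouraud's dextrose agar. 100 µl of fungal suspension at 10⁶ CFU/ml is spread on the plate. Discs carry test compounds at two loadings in DMSO; DMSO alone is the negative control. Clotrimazole disc is the positive reference. Plates are incubated at 27 °C for 72 h, and the zone of inhibition diameter is measured.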

Penicillium chrysogenum [2] = test: Antimicrobial activity against Penicillium chrysogenum NCIM 707 at 1000 ug/disk after 72 hrs by disk diffusion method; assay type: functional; details: for zone of inhibition at 1000 µg/disc: NCIM 707, 72 h, read-out: DIZ; summary of the method: as §1
Pseudomonas aeruginosa [3] = test: Antimicrobial activity against Pseudomonas aeruginosa NCIM 2200 at 500 ug/disk after 24 hrs by disk diffusion method; assay type: functional; details: for zone of inhibition at 500 µg/disc: NCIM 2200, 24 h, read-out: DIZ
Summary of the method: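 Disc diffusion. 100 µl of bacterial suspension at 10⁸ CFU/ml was spread on Mueller–Hinton agar. Discs loaded with test compound dissolved in DMSO were placed on the lawn, with a DMSO-only disc as negative control. Plates were incubated at 37 °C for 24 h, and the inhibition zone diameter was measured.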

Staphylococcus = test: Antimicrobial activity against Staphylococcus albus NCIM 2178 after 24 hrs by serial dilution method; assay type: functional; details: NCIM 2178, 24 h
Proteus vulgaris = test: Antimicrobial activity against Proteus vulgaris NCIM 2027 after 24 hrs by serial dilution method; assay type: functional; details: NCIM 2027, 24 h
Summary of the method: (§2)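 Broth dilution MIC in nutrient broth, run only for organisms found sensitive in disc diffusion. Compounds are two-fold serially diluted in 1 ml sterile broth per tube, spanning 3.9 to 1000. Inoculated tubes are incubated at 37 °C for 24 h.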

Aspergillus flavus = test: Antimicrobial activity against Aspergillus flavus NCIM 902 after 72 hrs by serial dilution method; assay type: functional; details: NCIM 535, 72 h, in the assay text read “NCIM 535” for “NCIM 902”
Summary of the method: (§3)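 MIC by broth dilution in Sabouraud's dextrose broth, only for fungi sensitive in disc diffusion. Two-fold serial dilutions of compounds are made in 1 ml broth per tube, range 3.9 to 1000. Inoculated tubes are incubated at 27 °C for 72 h.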

Aspergillus fumigatus [4] = test: Antimicrobial activity against Aspergillus fumigatus NCIM 902 after 72 hrs by serial dilution method; assay type: functional; details: NCIM 902, 72 h; summary of the method: as §3
Aspergillus parasiticus = test: Antimicrobial activity against Aspergillus parasiticus NCIM 904 after 72 hrs by serial dilution method; assay type: functional; details: NCIM 904, 72 h; summary of the method: as §3
Penicillium chrysogenum [5] = test: Antimicrobial activity against Penicillium chrysogenum NCIM 707 after 72 hrs by serial dilution method; assay type: functional; details: NCIM 707, 72 h; summary of the method: as §3
Lipomyces lipofer = test: Antimicrobial activity against Lipomyces lipofer NCIM 3252 after 72 hrs by serial dilution method; assay type: functional; details: NCIM 3252, 72 h; summary of the method: as §3
Trichoderma viride = test: Antimicrobial activity against Trichoderma viride NCIM 1195 at 1000 ug/disk after 72 hrs by disk diffusion method; assay type: functional; details: NCIM 1195, 72 h, read-out: DIZ
Summary of the method: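 Fungal disc diffusion. 100 µl of suspension at 10⁶ CFU/ml was spread on Sabouraud's dextrose agar. Discs carrying test compound in DMSO were applied, with a DMSO-only disc as negative control. Plates were incubated at 27 °C for 72 h, and the zone of inhibition diameter was measured.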

Pseudomonas aeruginosa [6] = test: Antimicrobial activity against Pseudomonas aeruginosa NCIM 2200 after 24 hrs by serial dilution method; assay type: functional; details: NCIM 2200, 24 h; summary of the method: as §2
Klebsiella aerogenes = test: Antimicrobial activity against Klebsiella aerogenes NCIM 2239 after 24 hrs by serial dilution method; assay type: functional; details: NCIM 2239, 24 h; summary of the method: as §2
Salmonella typhimurium = test: Antimicrobial activity against Salmonella Typhimurium NCIM 2501 after 24 hrs by serial dilution method; assay type: functional, Salmonella enterica subsp. enterica serovar Typhimurium; details: Salmonella enterica, NCIM 2501, 24 h
Bacillus cereus = test: Antimicrobial activity against Bacillus cereus NCIM 2155 after 24 hrs by serial dilution method; assay type: functional; details: NCIM 2155, 24 h; summary of the method: as §2
[7] = test system: Rhodococcus corynebacterioides; test: Antimicrobial activity against Corynebacterium rubrum NCIM 2252 after 24 hrs by serial dilution method; assay type: functional; details: Rhodococcoides corynebacterioides, NCIM 2252, 24 h; summary of the method: as §2
Aspergillus niger [8] = test: Antimicrobial activity against Aspergillus niger NCIM 1196 at 500 ug/disk after 72 hrs by disk diffusion method
Aspergillus niger [9] = test: Antimicrobial activity against Aspergillus niger NCIM 1196 at 1000 ug/disk after 72 hrs by disk diffusion method
Aspergillus niger [10] = test: Antimicrobial activity against Aspergillus niger NCIM 902 at 1000 ug/disk after 72 hrs by disk diffusion method; assay type: functional; details: NCIM 1196, 72 h, in the assay text read “NCIM 1196” for “NCIM 902”, read-out: DIZ; summary of the method: as §1
Aspergillus niger [11] = test: Antimicrobial activity against Aspergillus niger NCIM 902 after 72 hrs by serial dilution method; assay type: functional; details: NCIM 1196, 72 h, in the assay text read “NCIM 1196” for “NCIM 902”; summary of the method: as §3

| SMILES | zone of inhibition at 1000 µg/disc (Bacillus subtilis) | zone of inhibition at 1000 µg/disc (Penicillium chrysogenum [2]) | MIC (Aspergillus flavus) | MIC (Aspergillus fumigatus [4]) | MIC (Aspergillus parasiticus) | MIC (Penicillium chrysogenum [5]) | MIC (Lipomyces lipofer) | zone of inhibition at 1000 µg/disc (Trichoderma viride) | MIC (Klebsiella aerogenes) | MIC (Salmonella typhimurium) | MIC (Bacillus cereus) | MIC [7] | diameter of the inhibition zone (DIZ) (Aspergillus niger [8]) | diameter of the inhibition zone (DIZ) (Aspergillus niger [9]) | diameter of the inhibition zone (DIZ) (Aspergillus fumigatus [1]) | diameter of the inhibition zone (DIZ) (Penicillium chrysogenum [2]) | diameter of the inhibition zone (DIZ) (Pseudomonas aeruginosa [3]) | further results |
| --- | --- | --- | --- | --- | --- | --- | --- | --- | --- | --- | --- | --- | --- | --- | --- | --- | --- | --- |
| CC1(C)CC(=O)C2=C(C1)Nc1c(ccc3ccccc13)C2c1cccc([N+](=O)[O-])c1 (stereo unspecified) | 11 mm | 11 mm | 15.6 µg/mL (≈ 39.2 µM) | 62.5 µg/mL (≈ 157 µM) | 3.9 µg/mL (≈ 9.79 µM) | 62.5 µg/mL (≈ 157 µM) | 62.5 µg/mL (≈ 157 µM) | 12 mm | 31.2 µg/mL (≈ 78.3 µM) | 15.6 µg/mL (≈ 39.2 µM) | 15.6 µg/mL (≈ 39.2 µM) | 125 µg/mL (≈ 314 µM) | inactive | inactive | – | – | – | zone of inhibition at 500 µg/disc (Aspergillus fumigatus [1]): 8 mm; zone of inhibition at 500 µg/disc (Pseudomonas aeruginosa [3]): 7 mm; MIC (Staphylococcus): 125 µg/mL (≈ 314 µM); MIC (Proteus vulgaris): 125 µg/mL (≈ 314 µM); MIC (Pseudomonas aeruginosa [6]): 125 µg/mL (≈ 314 µM) |
| CC1(C)CC(=O)C2=C(C1)Nc1c(ccc3ccccc13)C2c1ccc(Cl)cc1 (stereo unspecified) | 10 mm | – | 125 µg/mL (≈ 322 µM) | 125 µg/mL (≈ 322 µM) | 3.9 µg/mL (≈ 10.1 µM) | – | – | 9 mm | 62.5 µg/mL (≈ 161 µM) | 31.2 µg/mL (≈ 80.4 µM) | 15.6 µg/mL (≈ 40.2 µM) | 62.5 µg/mL (≈ 161 µM) | inactive | inactive | inactive | inactive | – | zone of inhibition at 500 µg/disc (Pseudomonas aeruginosa [3]): 7 mm; MIC (Staphylococcus): 125 µg/mL (≈ 322 µM); MIC (Proteus vulgaris): 62.5 µg/mL (≈ 161 µM); MIC (Pseudomonas aeruginosa [6]): 62.5 µg/mL (≈ 161 µM) |
| O=C1CCCC2=C1C(c1ccccc1Cl)c1ccc3ccccc3c1N2 (stereo unspecified) | 10 mm | – | 62.5 µg/mL (≈ 174 µM) | 62.5 µg/mL (≈ 174 µM) | 62.5 µg/mL (≈ 174 µM) | – | – | 10 mm | – | – | – | 125 µg/mL (≈ 347 µM) | inactive | inactive | inactive | inactive | inactive | – |
| O=C1CCCC2=C1C(c1cccc(Cl)c1)c1ccc3ccccc3c1N2 (stereo unspecified) | 11 mm | – | 62.5 µg/mL (≈ 174 µM) | 31.2 µg/mL (≈ 86.7 µM) | 15.6 µg/mL (≈ 43.4 µM) | – | – | 10 mm | 125 µg/mL (≈ 347 µM) | – | – | 125 µg/mL (≈ 347 µM) | inactive | inactive | – | inactive | inactive | zone of inhibition at 500 µg/disc (Aspergillus fumigatus [1]): 8 mm |
| CC1(C)CC(=O)C2=C(C1)Nc1c(ccc3ccccc13)C2c1cccc(Cl)c1 (stereo unspecified) | 9 mm | 10 mm | 62.5 µg/mL (≈ 161 µM) | 62.5 µg/mL (≈ 161 µM) | 31.2 µg/mL (≈ 80.4 µM) | 62.5 µg/mL (≈ 161 µM) | 125 µg/mL (≈ 322 µM) | 13 mm | 125 µg/mL (≈ 322 µM) | 62.5 µg/mL (≈ 161 µM) | 62.5 µg/mL (≈ 161 µM) | 125 µg/mL (≈ 322 µM) | inactive | inactive | inactive | – | inactive | – |
| CC1(C)CC(=O)C2=C(C1)Nc1c(ccc3ccccc13)C2c1ccccc1Cl (stereo unspecified) | 8 mm | – | 62.5 µg/mL (≈ 161 µM) | 125 µg/mL (≈ 322 µM) | 62.5 µg/mL (≈ 161 µM) | – | 125 µg/mL (≈ 322 µM) | 8 mm | 125 µg/mL (≈ 322 µM) | 31.2 µg/mL (≈ 80.4 µM) | 31.2 µg/mL (≈ 80.4 µM) | – | inactive | inactive | inactive | inactive | inactive | – |
| CC1(C)CC(=O)C2=C(C1)Nc1c(ccc3ccccc13)C2c1ccccc1 (stereo unspecified) | 11 mm | – | 62.5 µg/mL (≈ 177 µM) | 62.5 µg/mL (≈ 177 µM) | 62.5 µg/mL (≈ 177 µM) | – | – | 12 mm | – | 62.5 µg/mL (≈ 177 µM) | 31.2 µg/mL (≈ 88.3 µM) | – | inactive | inactive | inactive | inactive | inactive | – |
| O=C1CCCC2=C1C(c1ccccc1O)c1ccc3ccccc3c1N2 (stereo unspecified) | 10 mm | 9 mm | 31.2 µg/mL (≈ 91.4 µM) | 62.5 µg/mL (≈ 183 µM) | 62.5 µg/mL (≈ 183 µM) | 125 µg/mL (≈ 366 µM) | – | 10 mm | – | – | 125 µg/mL (≈ 366 µM) | – | inactive | – | inactive | – | inactive | zone of inhibition at 1000 µg/disc (Aspergillus niger [10]): 9 mm; MIC (Aspergillus niger [11]): 125 µg/mL (≈ 366 µM) |
| CC1(C)CC(=O)C2=C(C1)Nc1c(ccc3ccccc13)C2c1ccccc1O (stereo unspecified) | 9 mm | – | 62.5 µg/mL (≈ 169 µM) | – | 3.9 µg/mL (≈ 10.6 µM) | – | – | 12 mm | 62.5 µg/mL (≈ 169 µM) | 31.2 µg/mL (≈ 84.4 µM) | 62.5 µg/mL (≈ 169 µM) | – | inactive | inactive | inactive | inactive | inactive | – |
